Most compounds without a hit are left out; they make up all but 1.4% or so of the library.
APOBEC3A inh – human APOBEC3A DNA deaminase inhibition | recombinant A3A, FAM/TAMRA ssDNA deamination fluorescence | 0.41% of 330,000 active | inhibition, % at 20 µM | P31941;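 active = at least 40% inhibition at 20 µM here, with at most 30% in a related deaminase screen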;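 note: plate controls were A3A with DMSO for no effect and wells lacking A3A enzyme for full effect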
Target sequence (P31941 whole entry, looked up): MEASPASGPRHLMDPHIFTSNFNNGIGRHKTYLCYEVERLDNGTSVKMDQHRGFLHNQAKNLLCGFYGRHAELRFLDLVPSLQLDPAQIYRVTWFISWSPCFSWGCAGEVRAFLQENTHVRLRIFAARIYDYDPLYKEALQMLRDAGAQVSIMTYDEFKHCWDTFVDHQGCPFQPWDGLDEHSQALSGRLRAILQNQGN
APJ antag – antagonists of human APJ apelin receptor | CHO-K1 APJ beta-arrestin complementation, luminescence | 0.32% of 330,000 active | inhibition, % at 20 µM | P35414;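 active = inhibition above about 40% at 20 µM, limit read from the data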;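 note: cells challenged with 10 nM apelin-13 agonist together with compound; plate controls were apelin-13 plus DMSO wells for no effect and DMSO wells lacking apelin-13 for full effect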
CCR6 antagonist – CCR6 (human) receptor antagonism. CHO-K1 CCR6 PathHunter beta-arrestin, luminescence, CCL20-stimulated. inhibition, % at 20 µM. 0.49% of 340,000 active;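 active = compounds whose inhibition of the agonist-driven luminescence signal at 20 µM reaches about 50%, limit read from the data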;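 note: cells stimulated with CCL20 at 14 nM final; plate controls were DMSO with CCL20 for no effect and DMSO without agonist for full effect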
Target sequence (P51684 whole entry, looked up): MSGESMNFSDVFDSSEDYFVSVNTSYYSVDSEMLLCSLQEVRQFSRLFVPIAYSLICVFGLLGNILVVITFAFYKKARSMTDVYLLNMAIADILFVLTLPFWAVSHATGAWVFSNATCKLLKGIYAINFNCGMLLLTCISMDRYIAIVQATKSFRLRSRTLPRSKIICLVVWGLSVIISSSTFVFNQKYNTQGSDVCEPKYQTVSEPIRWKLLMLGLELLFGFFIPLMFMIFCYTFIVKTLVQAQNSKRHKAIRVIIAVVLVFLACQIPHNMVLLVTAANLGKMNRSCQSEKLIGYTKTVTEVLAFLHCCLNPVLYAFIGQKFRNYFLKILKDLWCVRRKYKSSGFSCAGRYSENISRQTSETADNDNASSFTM
APJ ag – APJ receptor agonism | P35414 | CHO-K1 APJ PathHunter beta-arrestin, luminescence; 0% DMSO wells, 100% apelin | activation, % at 20 µM | 0.11% of 330,000 active;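 active = activation more than six SD over the plate average, tested at 20 µM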;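 note: 0% = DMSO alone and 100% = apelin-13 at 10 nM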
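Assay system: engineered CHO-K1 APJ arrestin reporter cells; Amount: 1000 CHO-K1 reporter cells seeded per well; Dosing: one dose, 20 µM compound, 1% DMSO; Times: compound stimulation 90 min at 25 °C, detection 60 min; Measured by: luminescent beta-gal fragment complementation, chemiluminescent substrate; Read-out: APJ–arrestin association signal; Controls: DMSO vs Apelin-13 10 nM.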
CXCR6 block – CXCR6 (human) receptor inhibition; CHO-K1 PathHunter CXCR6 beta-arrestin, luminescence; inhibition, % at 20 µM; 0.36% of 360,000 active; in the data active = inhibition above about 34%, passing the limit was not always enough;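 note: antagonist mode with CXCL16 agonist at 10 nM final; 0% = 10 nM CXCL16 with DMSO and 100% = unstimulated wells without agonist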
A3G deaminase – blocks human APOBEC3G single-stranded DNA deamination. Q9HC16. recombinant A3G, ssDNA deamination FAM/TAMRA fluorescence. inhibition, % at 20 µM. 0.28% of 330,000 active. AID 493012;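 active = inhibition of at least 40% at 20 µM, with no more than 30% in the related APOBEC3A deaminase screen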;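 note: plate controls were DMSO wells with A3G for no effect and wells lacking A3G enzyme for full effect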
APJ antag conf – confirmation of human APJ apelin receptor antagonists | shares compounds with APJ antag | APJ beta-arrestin recruitment, luminescence, antagonist mode | inhibition, % at 20 µM | 66% of 950 active; in the data active = inhibition above about 50%
An asterisk follows results filed as active; / = not tested or not shown.

SMILES | APOBEC3A inh | APJ antag | CCR6 antagonist | APJ ag | CXCR6 block | A3G deaminase | APJ antag conf
COc1ccc(OCC(=O)NCc2nc(-c3ccccc3)no2)cc1 | / | / | -1 | / | -4 | / | /
CNC(=S)N/N=C/c1c2ccccc2c(Cl)c2ccccc12 | 0 | -36 | 16 | 0 | 12 | 17 | /
CCCCCc1c(CC)ncn1CCc1ccccc1OC | / | / | / | / | -5 | / | /
COc1ccc2nc(NC(=O)CSC3=NCCS3)sc2c1 | -1 | 41* | 16 | -3 | 0 | -3 | -13
O=C1OC(/C=C/c2ccc(Cl)cc2)=NC/1=C/c1ccco1 | 4 | 29 | 14 | -3 | 15 | -3 | /
CN1C(=O)/C(=C\c2cc(N=Nc3ccccc3)ccc2O)SC1=S | 0 | 68* | 55* | -13 | 52* | -1 | 109*
Cc1nn(Cc2ccc(Cl)cc2)c(C)c1NC(=O)C1CC=CCC1C(=O)O (stereo unspecified) | -1 | 50* | 20 | -2 | -1 | -2 | 33
CCCCCCCCCCCCCCCC(O)C(N)CO (stereo unspecified) | -1 | 41* | 24 | -3 | 9 | -15 | 47
O=C(N/N=C/c1ccc2c(c1)OCO2)c1ccc2c(c1)OCCO2 | 6 | 7 | 6 | -1 | -4 | -10 | /
c1ccc(-c2nc(-c3ccco3)cs2)nc1 | 3 | 53* | 16 | -11 | 11 | 5 | 27
COc1ccc(-c2ccc(C(=O)NCC3CCOCC3)c3occc23)c(C)c1 | / | / | / | / | -8 | / | /
O=C(O)c1cccc(Nc2ccc([N+](=O)[O-])c3nonc23)c1 | 0 | 41* | 58* | -6 | 36 | -1 | 78*
O=C(Cc1cccc(NC(=O)C2CCN(S(=O)(=O)c3cccc([N+](=O)[O-])c3)CC2)c1)Nc1cccc(C(=O)N2CCCCC2)c1 | / | / | 4 | / | -15 | / | /
Oc1c(C(c2cccs2)N2CCN(c3ccccc3)CC2)ccc2cccnc12 (stereo unspecified) | 9 | 2 | / | 0 | / | 25 | /
O=C(CCNC(=O)c1ccc(Cl)cc1)Nc1cccc(S(=O)(=O)N2CCCCCC2)c1 | 1 | -24 | 16 | -7 | -1 | -9 | /
CCOC(=O)C1=CN(c2cccc(F)c2)C=C(C(=O)OCC)C1c1cc(OC)c(O)c([N+](=O)[O-])c1 | -4 | 44* | 49 | -4 | 27 | -6 | 23
CCOC(=O)C1CCCN(c2c(NCCN(CC)c3ccccc3)c(=O)c2=O)C1 (stereo unspecified) | -9 | 40* | 8 | 0 | 3 | -8 | 4
CCC(CO)NC(=O)c1ccc(-c2nn(C)c(=O)c3ccccc23)cc1 (stereo unspecified) | -2 | 50* | -6 | 1 | 3 | -2 | 16
O=C1Nc2ccccc2C1=Nc1ccc(Br)cc1 | -3 | 63* | 69* | -14 | 42* | 0 | 147*
COc1ccc(NS(=O)(=O)c2cc([N+](=O)[O-])ccc2N/N=C\c2c(C)[nH]c3ccccc23)cc1 | 4 | 75* | 41 | -19 | 36 | 0 | 99*
O=C1Nc2ccc(F)cc2C12Nc1ccccc1-c1nnc(SCc3ccccc3Cl)nc1O2 (stereo unspecified) | -3 | 53* | 40 | -4 | 22 | -7 | 75*
CCOc1ccc(C2CC=C(C(C)=O)CN2S(=O)(=O)c2ccc(C)cc2)cc1 (stereo unspecified) | / | / | / | / | -13 | / | /
CC(C)Oc1cccc(C(=O)NC(=S)Nc2cccnc2)c1 | -2 | 42* | 38 | -5 | 21 | -2 | 50*
Cc1ccc(NNC(=O)c2c(C)noc2C)cc1Cl | -3 | 56* | 14 | -13 | 4 | 1 | 70*
COc1ccc(S(=O)(=O)Cc2ccc(C(=O)NCc3ccccc3)o2)cc1 | -5 | -2 | 7 | 3 | 3 | -5 | /
SMILES | APOBEC3A inh | APJ antag | CCR6 antagonist | APJ ag | CXCR6 block | A3G deaminase | APJ antag conf
Nc1ccc(-c2c3ccc(=O)cc-3oc3cc(O)ccc23)c(C(=O)O)c1 | -37 | 43* | 39 | -9 | 26 | -71 | 66*
CC(SC(=S)N(C)Cc1cccs1)C(=O)O (stereo unspecified) | -2 | 1 | 10 | 3 | -4 | -5 | /
CCn1nc(C)cc1-c1nnc(Sc2ncc([N+](=O)[O-])s2)n1C | -3 | 57* | 97* | 3 | 84* | 13 | 65*
COc1cc(/C=C/c2noc(-c3ccccc3O)n2)ccc1OC(C)=O | 4 | 9 | -1 | -3 | 4 | 0 | /
Cc1ccc2c(c1)nnn2C1CCN(CC(=O)NCCc2nc3ccccc3[nH]2)CC1 | 0 | 41* | 57* | -9 | 29 | -3 | 60*
O=C(NCc1cccnc1)c1cc(C2CCCCN2S(=O)(=O)c2ccc(F)cc2F)on1 (stereo unspecified) | / | / | / | / | 5 | / | /
Cc1cc(CN2CCN(CC(=O)Nc3cc(Cl)ccc3-n3cncn3)CC2)no1 | -1 | -40 | 6 | -3 | -1 | -12 | /
Cn1c(=O)cc(SCC(=O)Nc2ccc3c(c2)OCO3)c2ccccc21 | 5 | 45* | 12 | 6 | -6 | -2 | -26
Cn1c(=O)[nH]c(=O)c2c1nc(N1CCNCC1)n2Cc1cccc2ccccc12 | -1 | 41* | 54* | -12 | 45* | -1 | 92*
CC1(c2ccccc2)C(C#N)C(=O)NC(=O)C1C#N (stereo unspecified) | / | / | -5 | / | 8 | / | /
CCc1ccc(C(=O)CCC(=O)Nc2ccc(OC)c(S(=O)(=O)N3CCCCC3)c2)cc1 | -1 | 6 | 12 | -2 | 2 | 0 | /
Oc1c(N=Nc2ccccn2)ccc2ccccc12 | 4 | 68* | 50* | -12 | 32 | 4 | 113*
COC(=O)C1=C(C)N(Cc2ccc(C)cc2)C(=O)/C1=C\c1cc(OC)c(OC)c(OC)c1 | -3 | 3 | 38 | -1 | 12 | -5 | /
COc1ccc(C=NNc2ccc([N+](=O)[O-])cc2S(=O)(=O)Nc2ccccc2C(=O)O)cc1OC | -3 | 27 | 33 | -9 | 21 | -5 | /
CCOc1ccc(C(=O)CCC(=O)Nc2cccc(S(=O)(=O)N3CCCCC3)c2)cc1 | -3 | -4 | 17 | -3 | 2 | -3 | /
O=C1c2ccccc2-c2nnc(-c3ccccc3)cc21 | 1 | 53* | 56* | -13 | 29 | 3 | 143*
COC(=O)C1=C(C)N(Cc2ccccc2)C(=NCC(C)C)N[C@H]1c1cccc(F)c1 | 33 | 48* | 8 | -4 | 2 | 26 | 84*
CN(C)c1ccc(N=Nc2nc3ccccc3n2C)cc1 | 17 | 48* | 75* | -10 | 54* | 14 | 108*
CCc1sc(C(=O)N2CCc3cc(OC)c(OC)cc3C2CC(=O)O)cc1C (stereo unspecified) | -3 | 3 | -11 | -4 | -15 | -8 | /
Oc1ccc(N=Nc2c(O)ccc3ccccc23)cc1 | 7 | 50* | 54* | -11 | 39 | 4 | 71*
COc1ccc(-c2cc(-c3ccccc3)nc(NN)n2)cc1OC | 2 | 57* | 86* | -13 | 43* | -4 | 129*
